Results pooled from the literature.
Target: SRSF protein kinase 2 (SRPK2, Homo sapiens, UniProt P78362)

CC(C)(O)[C@H]1CC[C@H](Nc2ccc3ncc(-c4cccc(C(F)(F)F)c4)n3n2)CC1 — remaining activity (enzyme activity; inhibitor; 1 µM): 94.5%
CN(C)CC#Cc1ccc(OCCCc2sc(N3CCc4cccc(C(=O)Nc5nc6ccccc6s5)c4C3)nc2C(=O)O)c(F)c1 — remaining binding (cell-free assay; competition with immobilised ligand; 1 µM): 100%
CCN(CC)CCNC(=O)c1c(C)[nH]c(/C=C2\C(=O)Nc3ccc(F)cc32)c1C — inhibition (enzyme activity; inhibitor; 0.3 µM): 6%
CCC1(CC)NC(=O)c2c(c3ccc(Cl)c(Cl)c3n2C)C1C#N (stereo not shown) — ΔTm (thermal stability; DSF; 10 µM): 0.1 °C
CCC(=N\O)/C(C)=C/c1ccc(F)cc1 — remaining binding (cell-free assay; competition with immobilised ligand; 1 µM): 75%
COc1cc(Cl)c(C(=O)N[C@@H](CN[C@H]2CC[C@@H](N)CC2)Cc2ccc(C#N)cc2)cc1-c1ccc(CN[C@H](C)c2ccc(C)cc2)o1 — remaining activity (enzyme activity; inhibitor; 1 µM): 98%
O=C(Nc1cnn(-c2csc(C(=O)NC3COC3)c2)c1)Nc1c(F)cccc1Cl — remaining activity (enzyme activity; inhibitor; 5 µM): 94%
O=C1Nc2ccc(Cl)cc2C1=Cc1cc(Cl)c(O)c(Cl)c1 — remaining signal (cell-free assay; 0.5 µM): 95.2%
Cc1ccc(NC(=O)c2ccc(C)c(C(F)(F)F)c2)cc1C#Cc1nn(C2CCC(O)CC2)c2ncnc(N)c12 (stereo not shown) — remaining signal (cell-free assay; 10 µM): 107%
CNCc1ccccc1-c1csc([C@@H](C)Nc2nc(C)nc3cc(OC)c(OC)cc23)c1 — remaining binding (cell-free assay; competition with immobilised ligand; 1 µM): 61%
Nc1ncnc2occ(-c3ccc(NC(=O)Nc4cc(C(F)(F)F)ccc4F)cc3)c12 — remaining signal (cell-free assay; inhibitor; 20 µM): 100%
C[C@@H]1CN(c2cc(-c3n[nH]c4ccc(OC5(C)CC5)cc34)ncn2)C[C@H](C)O1 — remaining binding (cell-free assay; competition with immobilised ligand; 0.1 µM): 79%
COc1cc(-c2cc(-c3ccc(N4CCNCC4)cc3)cnc2C)cc(OC)c1OC — inhibition (enzyme activity; inhibitor; 1 µM): 2%
Cc1cnc(NC2CCOCC2)nc1-n1cnc(C(=O)NC(CN)c2cc(F)cc(Cl)c2)c1 (stereo not shown) — remaining activity (enzyme activity; inhibitor; radiometric; 1 µM): 101%
CCCS(=O)(=O)Nc1ccc(F)c(C(=O)c2c[nH]c3ncc(-c4ccc(Cl)cc4)cc23)c1F — inhibition (enzyme activity; inhibitor; 1 µM): < 10%
Cn1c2c(c3ccc(Cl)c(Cl)c31)C(C#N)C1(CCNCC1)NC2=O (racemic) — ΔTm (thermal stability; DSF; 10 µM): 2.4 °C
CNC(=O)c1cc(Oc2ccc(NC(=O)Nc3ccc(Cl)c(C(F)(F)F)c3)cc2)ccn1 — inhibition (enzyme activity; inhibitor; 0.3 µM): 2%
COc1cccc(CNC(=O)c2nc3scc(COCc4ccc(C(=O)O)cc4)c3c(=O)[nH]2)c1 — remaining binding (cell-free assay; competition with immobilised ligand; 1 µM): 100%
Cc1sc(C(=O)NC2COC2)cc1-n1cc(NC(=O)Nc2c(F)cccc2Cl)cn1 — remaining activity (enzyme activity; inhibitor; 10 µM): 114%
CN1CCC2(CC1)NC(=O)c1c(c3ccc(Cl)c(Cl)c3n1C)C2C#N (racemic) — ΔTm (thermal stability; DSF; 10 µM): 0.7 °C
Cc1ccc(Nc2nccc(N(C)c3ccc4c(C)n(C)nc4c3)n2)cc1S(N)(=O)=O — inhibition (enzyme activity; inhibitor; 0.3 µM): -9%
CC(C)(C)c1nc(-c2cccc(NS(=O)(=O)c3c(F)cccc3F)c2F)c(-c2ccnc(N)n2)s1 — remaining activity (enzyme activity; inhibitor; radiometric; 1 µM): 111%
CC1(C)NC(=O)c2[nH]c3c(Cl)c(Cl)ccc3c2C1C#N (stereo not shown) — ΔTm (thermal stability; DSF; 10 µM): 0.4 °C
O=C(O)c1cc(-c2ccc(C3CCNCC3)cc2)c2ccc(-c3ccc(C(F)(F)F)cc3)cc2c1 — remaining binding (cell-free assay; competition with immobilised ligand; 1 µM): 100%
C[C@@H]1CCN(C(=O)CC#N)C[C@@H]1N(C)c1ncnc2[nH]ccc12 — remaining signal (cell-free assay; inhibitor; 0.5 µM): 90.7%
CCN1CCC2(CC1)NC(=O)c1c(c3ccc(Cl)c(Cl)c3n1C)C2C#N (racemic) — ΔTm (thermal stability; DSF; 10 µM): 0.5 °C
COc1cc2ncnc(Nc3ccc(Oc4ccccc4)cc3C)c2cc1OC — inhibition (enzyme activity; inhibitor; 1 µM): 0%
C[C@@H](c1cccc(C#N)c1)n1cc(Cl)cc(C(N)=O)c1=N — remaining binding (cell-free assay; competition with immobilised ligand; 1 µM): 100%
CN1CC(Oc2cnc(C#N)cc2-c2ccn3nc(NC(=O)C4CC4)cc3c2)C1 — inhibition (enzyme activity; inhibitor; 1 µM): 6%
Cc1cc(-n2nc(Cc3cc(F)cc(C(F)(F)F)c3)nc2C)ccc1C(N)=O — remaining binding (cell-free assay; competition with immobilised ligand; 1 µM): 100%
Cn1c2c(c3ccc(Cl)c(Cl)c31)C(C#N)C(C)(C)NC2=O (stereo not shown) — ΔTm (thermal stability; DSF; 10 µM): 0.6 °C
